Laboratory results as given in ChEMBL document CHEMBL4316593 (Eur J Med Chem, 2019).
Calls of active or inactive are those of the source. No cut-off for these calls is given here.

Legend:
[1] = Inhibition of RTK/PI3K/AKT/mTOR signaling in human U87 cells assessed as up regulation of WW domain containing transcription regulator 1 gene expression at cytotoxic IC50 measured after 48 hrs relative to control; type: cell-based; conditions: U-87MG ATCC
[2] = Inhibition of RTK/PI3K/AKT/mTOR signaling in human U87 cells assessed as down regulation of SORT1 gene expression at cytotoxic IC50 measured after 48 hrs relative to control; type: cell-based; conditions: U-87MG ATCC
Procedure, shortened: (§1)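 Cells were exposed for 48hrs at 37°C in humidified 5% CO₂ to the compound at its previously determined IC₅₀, with Cisplatin at its IC₅₀ and an untreated negative control alongside. Each condition was run in triplicate. RNA was isolated from all samples by the same protocol. Genes were called differentially expressed by DESeq2 at q-value < 0.05 and fold change > 1.5.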

[3] = Inhibition of RTK/PI3K/AKT/mTOR signaling in human U87 cells assessed as down regulation of DAGLB gene expression at cytotoxic IC50 measured after 48 hrs relative to control; type: cell-based; conditions: U-87MG ATCC
Procedure, shortened: (§2)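 U87 cells grown in MEM with 10% FBS at 37°C, 5% CO2. Cells exposed to IC50 of test compound for 48 hrs, alongside untreated and cisplatin controls, each condition in triplicate. RNA isolated and profiled; differential expression called with DESeq2 (q-value < 0.05, fold change > 1.5), fold change versus untreated.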

U-87 MG [4] = assay: Cell cycle arrest in human U87 cells assessed as change in E2F2 gene expression at cytotoxic IC50 measured after 48 hrs […] relative to control; type: functional, U-87MG ATCC
Procedure, shortened: (§3)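 U87 expression profiling. Cells incubated 48hrs at 37°C, 5% CO₂ with the IC₅₀ concentration, alongside a cisplatin and an untreated control, in triplicate. RNA was isolated by one common protocol and profiled. DEGs were called with DESeq2 (q < 0.05, fold change > 1.5) and expressed as fold change versus untreated.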

U-87 MG [5] = assay: Induction of apoptosis in human U87 cells assessed as change in PMAIP1 gene expression at cytotoxic IC50 measured after 48 hrs […] relative to control; type: functional, U-87MG ATCC; procedure, shortened: as §2
[6] = Inhibition of RTK/PI3K/AKT/mTOR signaling in human U87 cells assessed as down regulation of TSPAN33 gene expression at cytotoxic IC50 measured after 48 hrs relative to control; type: cell-based; conditions: U-87MG ATCC; procedure, shortened: as §1
U-87 MG [7] = assay: Induction of apoptosis in human U87 cells assessed as change in BAX gene expression at cytotoxic IC50 measured after 48 hrs […] relative to control; type: functional, U-87MG ATCC; procedure, shortened: as §2
[8] = Inhibition of RTK/PI3K/AKT/mTOR signaling in human U87 cells assessed as down regulation of CHST3 gene expression at cytotoxic IC50 measured after 48 hrs relative to control; type: cell-based; conditions: U-87MG ATCC; procedure, shortened: as §2
U-87 MG [9] = assay: Cell cycle arrest in human U87 cells assessed as change in CDK1 gene expression at cytotoxic IC50 measured after 48 hrs […] relative to control; type: functional, U-87MG ATCC; procedure, shortened: as §3
[10] = Inhibition of RTK/PI3K/AKT/mTOR signaling in human U87 cells assessed as up regulation of KCMF1 gene expression at cytotoxic IC50 measured after 48 hrs relative to control; type: cell-based; conditions: U-87MG ATCC; procedure, shortened: as §1
LN-229 [11] = assay: Cytotoxicity against human LN229 cells assessed as reduction in cell proliferation up to 200 uM by trypan blue dye-based cell counting analysis; type: functional; conditions: TDE = time-dependent effect
[12] = Inhibition of RTK/PI3K/AKT/mTOR signaling in human U87 cells assessed as up regulation of COX19, cytochrome c oxidase assembly factor gene expression at cytotoxic IC50 measured after 48 hrs relative to control; type: cell-based; conditions: U-87MG ATCC; procedure, shortened: as §1
[13] = Inhibition of RTK/PI3K/AKT/mTOR signaling in human U87 cells assessed as up regulation of tribbles pseudokinase 2 gene expression at cytotoxic IC50 measured after 48 hrs relative to control; type: cell-based; conditions: U-87MG ATCC
U-87 MG [14] = assay: Induction of apoptosis in human U87 cells assessed as change in CAPN2 gene expression at cytotoxic IC50 measured after 48 hrs […] relative to control; type: functional, U-87MG ATCC; procedure, shortened: as §2
[15] = Inhibition of RTK/PI3K/AKT/mTOR signaling in human U87 cells assessed as down regulation of MAP2 gene expression at cytotoxic IC50 measured after 48 hrs relative to control; type: cell-based; conditions: U-87MG ATCC; procedure, shortened: as §1
[16] = Inhibition of RTK/PI3K/AKT/mTOR signaling in human U87 cells assessed as down regulation of TOMM34 gene expression at cytotoxic IC50 measured after 48 hrs relative to control; type: cell-based; conditions: U-87MG ATCC; procedure, shortened: as §1
U-87 MG [17] = assay: Induction of DNA damage in human U87 cells assessed as change in PLK3 gene expression at cytotoxic IC50 measured after 48 hrs […] relative to control; type: functional, U-87MG ATCC; procedure, shortened: as §3
[18] = Inhibition of RTK/PI3K/AKT/mTOR signaling in human U87 cells assessed as down regulation of POP4 gene expression at cytotoxic IC50 measured after 48 hrs relative to control; type: cell-based; conditions: U-87MG ATCC; procedure, shortened: as §1
[19] = Inhibition of RTK/PI3K/AKT/mTOR signaling in human U87 cells assessed as up regulation of ras homolog family member Q gene expression at cytotoxic IC50 measured after 48 hrs relative to control; type: cell-based; conditions: U-87MG ATCC
[20] = Inhibition of RTK/PI3K/AKT/mTOR signaling in human U87 cells assessed as up regulation of IER3 gene expression at cytotoxic IC50 measured after 48 hrs relative to control; type: cell-based; conditions: U-87MG ATCC; procedure, shortened: as §1
U-87 MG [21] = assay: Induction of DNA damage in human U87 cells assessed as change in TAOK3 gene expression at cytotoxic IC50 measured after 48 hrs […] relative to control; type: functional, U-87MG ATCC; procedure, shortened: as §2
U-87 MG [22] = assay: Cell cycle arrest in human U87 cells assessed as change in CREBBP gene expression at cytotoxic IC50 measured after 48 hrs […] relative to control; type: functional, U-87MG ATCC; procedure, shortened: as §3
[23] = Inhibition of RTK/PI3K/AKT/mTOR signaling in human U87 cells assessed as up regulation of platelet derived growth factor C gene expression at cytotoxic IC50 measured after 48 hrs relative to control; type: cell-based
U-87 MG [24] = assay: Induction of apoptosis in human U87 cells assessed as change in MAPK8 gene expression at cytotoxic IC50 measured after 48 hrs […] relative to control; type: functional, U-87MG ATCC; procedure, shortened: as §2
LN-229 [25] = assay: Induction of oxidative stress in human LN229 cells assessed as increase in redox level at cytotoxic IC50 measured after 5 hrs by H2DCFDA dye based fluorescence assay relative to control; type: functional, cell-based
Procedure, shortened: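 Cells grown overnight, exposed to IC50 for 5 hrs at 37°C with negative, positive (H2O2) and blank controls, plus solvent baseline. Pelleted, loaded with 2 µM H2DCFDA for 30 min at 37°C, washed, resuspended in warm medium, 20 min at room temperature. Fluorescence read at ex 485/em 535 nm.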

[26] = Inhibition of RTK/PI3K/AKT/mTOR signaling in human U87 cells assessed as up regulation of basic transcription factor 3 like 4 gene expression at cytotoxic IC50 measured after 48 hrs relative to control; type: cell-based; conditions: U-87MG ATCC

For `CC(=O)C(=NNc1ccccc1C#N)C(C)=O`, the log2FC [1] was 0.981, the log2FC [2] was -0.801 and the log2FC [3] was -0.876. The “fold change (FC)” value (U-87 MG [4]) was 2.384, the log2FC (U-87 MG [5]) was 1.102 and the log2FC [6] was -0.666. For the same compound, the log2FC (U-87 MG [7]) was 2.512, the log2FC [8] was -1.06 and the “fold change (FC)” value (U-87 MG [9]) was 1.569. For the same compound, the log2FC [10] was 0.499, the Activity (LN-229 [11]) was “Tde” and the log2FC [12] was 1.33. For the same compound, the log2FC [13] was 1.41, the log2FC (U-87 MG [14]) was -1.189 and the log2FC [15] was -1.55. The log2FC [16] was -1.47, the “fold change (FC)” value (U-87 MG [17]) was 1.714 and the log2FC [18] was -0.816. The log2FC [19] was 0.702, the log2FC [20] was 0.384 and the “fold change (FC)” value (U-87 MG [21]) was -1.929. For the same compound, the “fold change (FC)” value (U-87 MG [22]) was -1.086, the log2FC [23] was 0.883 and the log2FC (U-87 MG [24]) was -1.076. The Activity (LN-229 [25]) was “inactive” and the log2FC [26] was 0.896.
